We go through four molecules from ChEMBL document CHEMBL1127367, “Antiproliferative properties of polyamine analogues: a structure-activity study” (J Med Chem, 1994).

For experiment [1], the system named is L1210. As to the kind of experiment: Compound was evaluated for its impact on putrescine (Put) levels after 48 hr at concentration 70 uM. The class given is functional, Mus musculus. In outline:
(§1)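 L1210 suspension cultures were grown in RPMI-1640 with 10% NuSerum, 2% HEPES-MOPS and 1 mM aminoguanidine (37 °C, 5% CO2). Log-phase cells were treated for 48 h, then washed twice in cold RPMI-1640 and pelleted. Pellets were extracted with 0.6 N perchloric acid, and supernatants were held at −20 °C until HPLC. Polyamine levels are given as % of untreated controls.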

In experiment [2] the test system is L1210. As to the kind of experiment: Compound was evaluated for its impact on putrescine (Put) levels after 48 hr at concentration 14 uM. The class given is functional, Mus musculus. In outline:
as §1

Experiment [3] addresses Spermidine/spermine N(1)-acetyltransferase (SAT) (Mus musculus) (UniProt Q6P8J2+P48026). As to the kind of experiment: […] spermidine/spermine N1-Acetyltransferase (SSAT) activity. The class given is functional. Also on record: concentration or dose not given beside the values.
The subject of experiment [4] is L1210. As to the kind of experiment: Compound was evaluated for its impact on spermine levels after 48 hr at concentration 70 uM. The class given is functional, Mus musculus. The gist of the method: (§2)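 Murine L1210 leukemia cells in log-phase suspension (RPMI-1640, 10% NuSerum, 2% HEPES-MOPS, 1 mM aminoguanidine, 37 °C, 5% CO2) exposed to analogue for 48 h. Cells washed twice in cold RPMI-1640, extracted with 0.6 N perchloric acid, and polyamines quantified by HPLC. Spermine is reported as % of untreated control.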

In experiment [5] the test system is L1210. As to the kind of experiment: Compound level in L1210 cells after 48 hours of incubation at initial concentration of 14 uM is expressed as nmol/10e6 cells. It counts as functional, Mus musculus. The gist of the method: (§3)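 Murine L1210 leukemia cells were kept in logarithmic growth as a suspension in RPMI-1640 with 10% NuSerum, 2% HEPES-MOPS buffer and 1 mM aminoguanidine, at 37 °C under 5% CO2. Log-phase cells were exposed to the analogue for 48 h. Intracellular analogue content is reported per 10^6 cells.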

The test system of experiment [6] is L1210. As to the kind of experiment: In vitro inhibition of L1210 growth after 96 hours. The class given is functional, cell-based. Particulars: Mus musculus, L1210, 96 h. The gist of the method:
(§4)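 Log-phase L1210 cultures (0.5–1.0 × 10^5 cells/mL) treated with analogue diluted in sterile water and filter-sterilized. After 48 h, cells were reseeded and grown a further 48 h for the 96 h point. Cells counted by Coulter counter. % growth = (treated − inoculum)/(untreated − inoculum) × 100.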

The subject of experiment [7] is L1210. As to the kind of experiment: Compound level in L1210 cells after 48 hours of incubation at initial concentration of 70 uM is expressed as nmol/10e6 cells. The class given is functional, Mus musculus. The gist of the method:
as §3

The subject of experiment [8] is L1210. As to the kind of experiment: In vitro inhibition of L1210 growth after 48 hours. The class given is functional, cell-based. Conditions: Mus musculus, L1210, 48 h. The gist of the method:
as §4

Experiment [9] concerns L1210. As to the kind of experiment: Compound was evaluated for its impact on spermine levels after 48 hr at concentration 14 uM. The class given is functional, Mus musculus. The gist of the method: as §2
In experiment [10] the test system is L1210. As to the kind of experiment: Compound was evaluated for its impact on spermidine levels after 48 hr at concentration 14 uM. It counts as functional, Mus musculus. The gist of the method: as §1
For experiment [11], the target named is T1, Ornithine decarboxylase (Mus musculus) (UniProt P00860).
T1 sequence (whole entry): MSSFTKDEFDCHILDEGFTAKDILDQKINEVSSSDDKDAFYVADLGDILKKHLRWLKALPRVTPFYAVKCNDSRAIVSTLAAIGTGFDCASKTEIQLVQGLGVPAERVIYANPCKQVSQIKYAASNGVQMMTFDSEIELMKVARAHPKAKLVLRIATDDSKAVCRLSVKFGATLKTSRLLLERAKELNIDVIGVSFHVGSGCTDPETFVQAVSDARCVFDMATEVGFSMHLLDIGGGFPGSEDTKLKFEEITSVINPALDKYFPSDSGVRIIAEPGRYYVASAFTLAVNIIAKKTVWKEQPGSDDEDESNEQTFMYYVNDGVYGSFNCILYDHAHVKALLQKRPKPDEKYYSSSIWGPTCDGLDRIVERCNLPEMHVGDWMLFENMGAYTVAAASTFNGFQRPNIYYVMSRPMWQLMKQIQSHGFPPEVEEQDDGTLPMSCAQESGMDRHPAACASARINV
As to the kind of experiment: Inhibition of ornithine decarboxylase (ODC) activity. It counts as functional. Also on record: concentration or dose not given beside the values.

Experiment [12] relates to L1210. As to the kind of experiment: Compound was evaluated for its impact on spermidine levels after 48 hr at concentration 70 uM. The class given is functional, Mus musculus. The gist of the method:
as §1

For experiment [13], the system named is L1210. As to the kind of experiment: Inhibition of radiolabeled spermidine uptake into L1210 cells in vitro. It counts as functional, cell-based, Mus musculus.
Experiment [14] deals with T2, S-adenosylmethionine decarboxylase proenzyme 1 (Mus musculus) (UniProt P0DMN7).
T2 sequence (whole entry): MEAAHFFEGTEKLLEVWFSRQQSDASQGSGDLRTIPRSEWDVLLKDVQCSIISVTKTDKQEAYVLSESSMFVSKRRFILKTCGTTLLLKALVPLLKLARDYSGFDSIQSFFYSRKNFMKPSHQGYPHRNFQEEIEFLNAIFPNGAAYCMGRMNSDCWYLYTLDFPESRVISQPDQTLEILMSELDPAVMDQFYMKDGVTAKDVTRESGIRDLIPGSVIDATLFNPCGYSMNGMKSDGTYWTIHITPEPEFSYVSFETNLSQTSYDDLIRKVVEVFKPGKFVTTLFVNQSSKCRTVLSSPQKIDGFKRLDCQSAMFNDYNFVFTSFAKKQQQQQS
As to the kind of experiment: Inhibition of S-Adenosyl-methionine decarboxylase (AdoMetDC) activity. It counts as functional. Also on record: concentration or dose not given beside the values.

The test system of experiment [15] is L1210. As to the kind of experiment: Compound level in L1210 cells after 48 hours of incubation at initial concentration of 1.5 uM is expressed as nmol/10e6 cells. The class given is functional, Mus musculus. The gist of the method:
as §3

Experiment [16] concerns L1210. As to the kind of experiment: Compound was evaluated for its impact on spermidine levels after 48 hr at concentration 0.3 uM. The class given is functional, Mus musculus. In outline:
as §1

Experiment [17] concerns L1210. As to the kind of experiment: Compound was evaluated for its impact on putrescine (Put) levels after 48 hr at concentration 0.3 uM. It counts as functional, Mus musculus. In outline:
as §1

Experiment [18] has as its system L1210. As to the kind of experiment: Compound was evaluated for its impact on putrescine (Put) levels after 48 hr at concentration 1.5 uM. The class given is functional, Mus musculus. The gist of the method: as §1
The test system of experiment [19] is L1210. As to the kind of experiment: Compound was evaluated for its impact on spermidine levels after 48 hr at concentration 1.5 uM. The class given is functional, Mus musculus. In outline: as §1
Experiment [20] concerns L1210. As to the kind of experiment: Compound was evaluated for its impact on spermine levels after 48 hr at concentration 0.3 uM. The class given is functional, Mus musculus. The gist of the method:
as §1

For experiment [21], the system named is L1210. As to the kind of experiment: Compound was evaluated for its impact on spermine levels after 48 hr at concentration 1.5 uM. The class given is functional, Mus musculus. In outline:
as §2

Experiment [22] has as its system L1210. As to the kind of experiment: Compound level in L1210 cells after 48 hours of incubation at initial concentration of 0.3 uM is expressed as nmol/10e6 cells. It counts as functional, Mus musculus. The gist of the method:
as §3

Experiment [23] relates to L1210. As to the kind of experiment: Compound was evaluated for its impact on spermidine levels after 48 hr at concentration 3 uM. The class given is functional, Mus musculus. In outline: as §1
The subject of experiment [24] is L1210. As to the kind of experiment: Compound was evaluated for its impact on spermine levels after 48 hr at concentration 3 uM. It counts as functional, Mus musculus. In outline:
as §2

In experiment [25] the test system is L1210. As to the kind of experiment: Compound was evaluated for its impact on putrescine (Put) levels after 48 hr at concentration 15 uM. It counts as functional, Mus musculus. In outline: as §1
Experiment [26] concerns L1210. As to the kind of experiment: Compound was evaluated for its impact on spermine levels after 48 hr at concentration 15 uM. The class given is functional, Mus musculus. In outline:
as §2

Experiment [27] concerns L1210. As to the kind of experiment: Compound was evaluated for its impact on putrescine (Put) levels after 48 hr at concentration 3 uM. The class given is functional, Mus musculus. In outline: as §1
The subject of experiment [28] is L1210. As to the kind of experiment: Compound level in L1210 cells after 48 hours of incubation at initial concentration of 15 uM is expressed as nmol/10e6 cells. It counts as functional, Mus musculus. The gist of the method: as §3
The test system of experiment [29] is L1210. As to the kind of experiment: Compound was evaluated for its impact on spermidine levels after 48 hr at concentration 15 uM. It counts as functional, Mus musculus. The gist of the method: as §1
In experiment [30] the test system is L1210. As to the kind of experiment: Compound level in L1210 cells after 48 hours of incubation at initial concentration of 3 uM is expressed as nmol/10e6 cells. The class given is functional, Mus musculus. The gist of the method:
as §3

Experiment [31] has as its system L1210. As to the kind of experiment: (§5) Compound was evaluated for its impact on spermine levels uM. It counts as functional, Mus musculus.
Experiment [32] relates to L1210. Described as §5. It counts as functional, Mus musculus. This is another data set of the same source.
For experiment [33], the system named is S-adenosylmethionine decarboxylase (Mus musculus). As to the kind of experiment: Effect of compound on S-Adenosyl-methionine decarboxylase (AdoMetDC) activity expressed as percent of untreated control for (AdoMetDC) (1 uM at 6 hr).

Sequence of Spermidine/spermine N(1)-acetyltransferase (SAT) (Mus musculus) (P48026 whole entry, looked up): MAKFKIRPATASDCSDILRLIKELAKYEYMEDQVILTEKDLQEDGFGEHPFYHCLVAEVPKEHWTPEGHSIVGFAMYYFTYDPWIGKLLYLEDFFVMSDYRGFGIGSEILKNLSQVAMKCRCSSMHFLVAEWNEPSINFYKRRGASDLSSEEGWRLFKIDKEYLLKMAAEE
Sequence of Spermidine/spermine N(1)-acetyltransferase (SAT) (Mus musculus) (Q6P8J2 whole entry, looked up): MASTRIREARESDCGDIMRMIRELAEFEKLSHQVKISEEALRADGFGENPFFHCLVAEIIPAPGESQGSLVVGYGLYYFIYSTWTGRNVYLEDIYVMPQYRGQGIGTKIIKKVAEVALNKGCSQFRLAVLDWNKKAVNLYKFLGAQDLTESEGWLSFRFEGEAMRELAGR

Take `CCNCCCCNCCCCNCCCCN`: the Polyamine amounted to 0% with L1210 [1]; 0% in the experiment on L1210 [2]; 26% in the experiment on L1210 [4]; 26% in the experiment with L1210 [9]; 0% with L1210 [10]; 0% with L1210 [12]. The Activity came to 110% in experiment [3]; 2.99 with L1210 [5]; 3.22 with L1210 [7]; 3% in experiment [11]; 41% in experiment [14]. Also, the figures for the half-inhibitory concentration (IC50) with L1210 [6] and in the experiment on L1210 [8] were 170 nM and 14000 nM, respectively. This molecule showed a Ki in the experiment on L1210 [13] of 1100 nM.
In the case of `CCNCCCCNCCCCNCCCNCC`, the Activity in experiment [3] was 370%; with L1210 [15] it was 0.64; in the experiment with L1210 [22], 0.27; in experiment [11], 5%; in experiment [14] it was 37%. The Polyamine in the experiment on L1210 [16] worked out at 47%; with L1210 [17], 40%; in the experiment on L1210 [18] it was 0%; in the experiment on L1210 [19] it was 0%; in the experiment with L1210 [20] it was 65%; with L1210 [21] it was 18%. For the same molecule, the IC50 with L1210 [6] worked out at 80 nM; in the experiment with L1210 [8], 300 nM. Moreover, affinity in the experiment with L1210 [13] was put at a Ki of 8000 nM.
Consider `CCCNCCCNCCCCNCCCNCCC`, for which the Polyamine in the experiment with L1210 [23] was 18%; in the experiment with L1210 [24], 64%; in the experiment on L1210 [25] it was 0%; with L1210 [26] it was 43%; in the experiment with L1210 [27] it was 0%; in the experiment with L1210 [29] it was 9%. Further, the Activity in experiment [3] is 500%; in the experiment on L1210 [28], 1.09; in the experiment with L1210 [30], 1.12; in experiment [11] it was 52%; in experiment [14], 72%. In addition, in the experiment with L1210 [13], the Ki stood at 2300 nM.
Take `CCNCCCCNCCCCCNCCCCNCC`: the Polyamine in the experiment on L1210 [31] is listed as 70%; in the experiment on L1210 [16], 61%; in the experiment with L1210 [32], 31%; with L1210 [17], 44%; in the experiment with L1210 [18] it was 0%; in the experiment with L1210 [19] it was 5%. The Activity in experiment [3] came to 120%; in the experiment with L1210 [15], 0.72; in experiment [33] it was 39%; with L1210 [22], 0.26; in [11], 20%. Further, the IC50 in the experiment with L1210 [6] turned out to be 35 nM; in the experiment with L1210 [8], 300 nM. In the experiment on L1210 [13], this molecule returned a Ki of 6000 nM.

The term IC50 denotes the concentration that inhibits the measured activity by half. As usually defined, the Ki is the dissociation constant of the complex between target and ligand, obtained from inhibition or displacement.
